Results reported in ChEMBL document CHEMBL1151809, “Prenylated and benzylated flavonoids from the fruits of Cudrania tricuspidata” (J Nat Prod, 2009).

How the values were obtained:
RAW264.7 [1] = test: Inhibition of LPS-induced nitric oxide production in mouse RAW264.7 cells by Griess assay; assay type: functional, cell-based
In short: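 LPS-stimulated RAW 264.7 cells; NO output measured as nitrite in culture supernatant by Griess reagent. IC50 derived, reported as mean ± SD from three separate experiments. Aminoguanidine run as positive control.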

RAW264.7 [2] = test: Cytotoxicity against mouse RAW264.7 cells by CCK-8 assay; assay type: cell-based
In short: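 Viability read by CCK-8 on the cells remaining after the Griess nitrite assay of the LPS-stimulated RAW 264.7 cultures.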

Row | SMILES | IC50 (RAW264.7 [1]) | Activity (RAW264.7 [2])
1 | C=C(C)C(O)Cc1c(O)c(CC=C(C)C)c2occ(-c3ccc(O)cc3)c(=O)c2c1O (stereo not given) [ISOERYSENEGALENSEIN E] | 12.7 µM | Non-toxic
2 | O=C1c2c(O)cc(O)c(Cc3ccc(O)cc3)c2O[C@H](c2ccc(O)cc2)[C@H]1O | > 50 µM | Non-toxic
3 | CC(C)=CCc1c(O)c(CC=C(C)C)c2occ(-c3ccc(O)cc3)c(=O)c2c1O | 19.2 µM | Non-toxic
4 | C=C(C)C(O)Cc1c(O)cc2occ(-c3ccc(OC)cc3)c(=O)c2c1O (stereo not given) | > 50 µM | Non-toxic
5 | COc1ccc(-c2coc3cc4c(c(O)c3c2=O)C=CC(C)(C)O4)cc1O | > 50 µM | Non-toxic
6 | C=C(C)C(O)Cc1c(O)c(CC=C(C)C)c(O)c2c(=O)c(-c3ccc(O)cc3)coc12 (stereo not given) [ERYSENEGALENSEIN E] | 18.4 µM | Non-toxic
7 | CC(C)=CCc1c2oc(C(C)(C)O)cc2c(O)c2c(=O)c(-c3ccc(O)cc3)coc12 | 12.1 µM | Non-toxic
8 | O=c1c(-c2ccc(O)c(O)c2)coc2cc(O)cc(O)c12 [OROBOL] | 18.7 µM | Non-toxic
9 | O=C1c2c(O)c(Cc3ccc(O)cc3)c(O)c(Cc3ccc(O)cc3)c2O[C@H](c2ccc(O)cc2)[C@H]1O [GERICUDRANIN D] | > 50 µM | Non-toxic
10 | CC(C)=CCc1c2c(c3occ(-c4ccc(O)cc4)c(=O)c3c1O)CC(C(C)(C)O)O2 (stereo not given) [SENEGALENSIN] | 13.1 µM | Non-toxic
11 | CO[C@@H]1c2c(c(CC=C(C)C)c(O)c3c(=O)c(-c4ccc(O)cc4)coc23)O[C@H]1C(C)(C)O | 11.8 µM | Non-toxic
12 | O=C1c2c(cc(O)c(Cc3ccc(O)cc3)c2O)O[C@H](c2ccc(O)cc2)[C@H]1O [GERICUDRANIN E] | 41.8 µM | Non-toxic
13 | N=C(N)NN [PIMAGEDINE] | 28 µM | –
